In the library only some 0.95% were active in any assay of this set; here they are far more common.
SUMO HTRF inh = SUMOylation inhibition | inhibition, % at 35 µM | HTRF SUMOylation assay, SAE1/SAE2 + UBC9, in vitro | 290,000 tested, 0.36% active; in the data active = inhibition above about 50%, passing the limit was not always enough
G6PDH CS = counter-screen for G6PDH assay hits: L. mesenteroides G6PDH inhibition; Purified L. mesenteroides G6PDH, diaphorase/resazurin coupled fluorescence, 45 min; inhibition, % at 5 µM; 200,000 tested, 0.12% active; AID 1020; in the data active = inhibition above about 50%
HKDC1 inh = blocks human hexokinase HKDC1 activity; Q2TB90; recombinant HKDC1, G6PDH/diaphorase resazurin coupled fluorescence; inhibition, % at 20 µM; 340,000 tested, 0.16% active; AID 493160;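 active = inhibition above about 35% when tested at 20 µM, limit read from the data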;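 note: plate controls were DMSO wells with enzyme for no effect and DMSO wells lacking enzyme for full effect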
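Assay system: in-house recombinant HK5 (HKDC1) enzyme. Input: HKDC1 at 5 µg/mL. Medium: Tris pH 8.0 buffer with MgCl2, Tween-20, BSA, BME. Dosing: single 20 µM dose. Schedule: 90 min reaction incubation at room temperature, dark. Signal: resazurin-to-resorufin fluorescence via G6PDH and diaphorase coupling, 525/613 nm. Controls: DMSO-enzyme wells negative, buffer-substituted wells positive.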
p97 inhibitor = human p97 ATPase inhibition; inhibition, % at 8 µM; 220,000 tested, 0.42% active; recombinant p97 ATPase, Kinase-Glo ATP luminescence, 3 h; in the data active = inhibition above about 15%;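 note: 0% = DMSO vehicle and 100% = wells lacking enzyme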
Target sequence (P55072 whole entry, looked up): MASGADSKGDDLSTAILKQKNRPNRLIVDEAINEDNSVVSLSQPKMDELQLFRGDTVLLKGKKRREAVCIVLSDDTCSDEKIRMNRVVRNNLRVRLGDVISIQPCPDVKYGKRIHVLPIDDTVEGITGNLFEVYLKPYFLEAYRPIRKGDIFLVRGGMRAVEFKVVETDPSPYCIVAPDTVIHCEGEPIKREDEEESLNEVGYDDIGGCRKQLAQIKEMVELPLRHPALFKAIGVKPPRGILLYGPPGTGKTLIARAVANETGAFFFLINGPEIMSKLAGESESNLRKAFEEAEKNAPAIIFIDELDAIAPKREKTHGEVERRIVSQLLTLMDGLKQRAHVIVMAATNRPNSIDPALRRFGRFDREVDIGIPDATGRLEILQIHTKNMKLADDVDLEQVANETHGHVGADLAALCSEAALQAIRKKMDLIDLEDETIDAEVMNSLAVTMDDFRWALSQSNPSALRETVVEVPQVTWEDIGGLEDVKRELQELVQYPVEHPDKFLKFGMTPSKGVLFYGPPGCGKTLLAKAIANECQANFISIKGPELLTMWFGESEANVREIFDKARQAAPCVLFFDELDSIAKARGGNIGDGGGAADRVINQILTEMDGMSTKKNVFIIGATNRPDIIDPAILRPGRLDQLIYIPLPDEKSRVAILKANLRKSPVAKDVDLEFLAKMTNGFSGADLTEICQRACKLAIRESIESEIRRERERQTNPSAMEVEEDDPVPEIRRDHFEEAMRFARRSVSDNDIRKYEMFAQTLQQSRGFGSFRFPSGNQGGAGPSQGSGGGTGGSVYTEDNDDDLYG
Diaph inh CS = counter-screen for diaphorase-based assays: diaphorase inhibitors and chemical oxidizers; diaphorase resazurin-to-resorufin fluorescence, NADH, 16 min; bacterial (C. kluyveri) enzyme, not human; inhibition, % at 20 µM; 190,000 tested, 0.69% active; AID 1217;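 active = primary screen inhibition at 20 µM above a set limit, cut at about 50% in these data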;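 note: plate controls were DMSO with full reaction for no effect and wells lacking NADH for full effect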
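Assay system: diaphorase enzyme from Clostridium kluyveri; Input: enzyme working solution with 0.14 U/mL diaphorase; Timing: 16 min at room temperature; Technique: resorufin fluorescence, excitation 544 nm, emission 590 nm; Benchmarks: positive control minus NADH, DMSO neutral control.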
Active calls of the source: *; ? = inconclusive; . = no result given.

SMILES | SUMO HTRF inh | G6PDH CS | HKDC1 inh | p97 inhibitor | Diaph inh CS
Cc1sc2nc(CN3CCN(c4ccc(O)cc4)CC3)[nH]c(=O)c2c1C | -9.3 | . | 13.5 | 5.7 | .
O=C(N/N=C/c1ccccn1)c1cc(-c2cccc3ccccc23)n[nH]1 | -36.6 | -68.4 | -8.3 | 8.4 | 29.7
Oc1c(Br)cc(Br)cc1/C=N/NC(=S)N[C@H]1CC2C=CC1C2 (some centres undefined) | 57.8* | . | -21.2 | 8.5 | .
O=C(Oc1ccc(-c2cnc3ccccc3n2)cc1)c1cc([N+](=O)[O-])ccc1Cl | 17.6 | 6.8 | 6.0 | 3.1 | -0.4
Cc1ccc(OCC(=O)Nc2nc(C)c(Cl)cc2Cl)c([N+](=O)[O-])n1 | . | . | -5.8 | . | .
CCOC(=O)c1oc2nc(C(C)C)c3c(c2c1N)CC(C)(C)OC3 | 45.7 | 11.7 | 32.6 | -0.5 | 68.2*
S=c1nc(SCc2ccccc2)[nH]c2ccccc12 | 29.7 | 5.0 | -8.0 | 3.6 | 86.9*
COc1ccc([C@@]23Oc4cc(OC)cc(OC)c4[C@]2(O)[C@H](O)[C@H](C(=O)N(C)C)[C@H]3c2ccccc2)cc1 | . | . | -1.3 | . | .
CN(C)c1ccc(/C=N/N2C(=N)N(c3ccccc3)C(=S)C2=Nc2ccccc2)cc1 | . | . | . | 1.5 | .
CCOc1ncccc1C(=O)OCC(=O)N(CC(C)C)c1c(N)n(Cc2ccccc2)c(=O)[nH]c1=O | . | . | -1.8 | . | .
Cc1onc(-c2c(Cl)cccc2Cl)c1C(=O)O/N=C(\C#N)c1ccccc1 | 12.8 | . | -0.7 | 14.6* | .
Nc1c(C(=O)Nc2ccc(Br)cc2)sc2nc(-c3ccco3)ccc12 | 72.3* | -9.4 | 4.9 | 8.3 | 20.8
Cc1ccc(C(=O)NCC(=O)OC(C)C(=O)NC2CCCc3ccccc32)cc1 (centres undefined) | . | . | 1.2 | . | .
Nc1cccnc1Sc1ccc([N+](=O)[O-])cn1 | 9.0 | -0.4 | -12.5 | -0.9 | 50.3*
CSCCC(NC(=O)c1ccco1)C(=O)N(C)CC(=O)Nc1c(Cl)cccc1Cl (centres undefined) | . | . | -15.0 | . | .
COc1cc2c(C#Cc3cccnc3)c(-c3ccsc3)oc(=O)c2cc1OC | . | . | 3.4 | . | .
Cc1ccc(O)c(NC2=C(Cl)C(=O)N(Cc3ccccc3)C2=O)c1 | -18.1 | 11.8 | 3.0 | 5.0 | 50.9*
CC1=C(C)/C(=N\OS(=O)(=O)c2ccccc2)C=CC1=O | 13.1 | 33.8 | 18.7 | 3.5 | 100.2*
O=C(CN1C(=O)/C(=C/c2ccco2)SC1=S)Nc1ccc(O)c(C(=O)O)c1 | 50.8* | . | 16.7 | . | .
O=c1c(OC2OC(CO)C(O)C(O)C2O)c(-c2ccc(O)c(O)c2)oc2cc(O)cc(O)c12 (centres undefined) | 21.5 | 41.2 | -0.4 | 5.6 | 61.7*
CCOc1ccc(CNC(=O)C2CCCN(S(=O)(=O)N3CC(C)CC(C)C3)C2)cc1OC (centres undefined) | 2.3 | . | -4.4 | . | .
Cc1ccc(S(=O)(=O)N2CCOCC2)cc1NC(=O)CSc1nnc2cc(C)c3ccccc3n12 | 4.3 | 10.2 | 20.1 | -1.8 | 53.7*
CC(=O)C(C(C)=O)C1(O)C(=O)c2ccccc2C1=O | 94.4* | 6.2 | -6.1 | 7.5 | 14.8
Cc1ccn(CCC(=O)N2CCc3ccccc32)n1 | 6.2 | . | -5.2 | . | .
Cc1cc(Br)ccc1-n1[nH]c(C)c(C=Nc2cccc3nsnc23)c1=O | 95.1 | 14.7 | 6.3 | 2.2 | 61.1*
SMILES | SUMO HTRF inh | G6PDH CS | HKDC1 inh | p97 inhibitor | Diaph inh CS
O=C(c1ccc(Cl)cc1)N1CCC(=O)N(C(CO)Cc2ccccc2)CC1 (centres undefined) | . | . | -4.4 | . | .
CCOC(=O)N1CCN(C(=O)c2ccc3c(=O)n(-c4ccc(OC)cc4OC)c(=S)[nH]c3c2)CC1 | 3.3 | -0.3 | 4.6 | 2.7 | 43.6
C=CCn1c(C)cc(C2=NNC(=Nc3ccc(C)cc3)SC2)c1C | 5.8 | 2.0 | -8.0 | 3.4 | 0.7
CC(C)c1ccc(NC(=O)C2CCN(S(=O)(=O)c3ccc4c(c3)C(C)(C)C(=O)N4C)CC2)cc1 | -6.7 | . | 0.8 | . | .
Cc1ccc(SC(C)C(=O)Nc2ccc(S(=O)(=O)N3CCOCC3)cc2)cc1 (centres undefined) | 18.5 | 10.4 | 8.5 | -5.9 | 52.7*
CC(C)CC(C(=O)Nc1oc(-c2ccco2)c(-c2ccco2)c1C#N)N1C(=O)c2ccccc2C1=O (centres undefined) | 32.9 | 22.2 | 8.1 | 1.5 | 56.1*
COc1ccc(OC)c(-c2c3cc(O)c(=O)cc-3oc3cc(O)c(O)cc23)c1 | ? | 31.8 | 34.5 | 21.7* | 88.5*
Cc1ccc(C(=O)NCC#N)cc1 | 0.9 | 8.5 | -10.0 | 2.0 | -0.2
CCOC(=O)N1CCN(C(=O)c2ccc3c(=O)n(-c4ccccc4F)c(=S)[nH]c3c2)CC1 | 19.1 | 0.2 | -1.9 | -2.3 | 50.3*
COc1ccccc1CNc1ccc(C(=O)O)cc1 | 3.2 | -4.4 | -2.8 | -1.5 | 13.6
Cc1ccc(CCNc2ncnc(Cl)c2N)cc1 | . | . | -5.0 | . | .
Cc1ccc(C(c2nnnn2Cc2ccccc2)N2CCN(Cc3ccccc3)CC2)cc1 (centres undefined) | 10.9 | 8.3 | 2.8 | 7.8 | 79.4*
O=C(O)c1ccc2c(c1)C(=O)N(c1ccc(Nc3ccccc3)cc1)C2=O | 16.8 | . | 0.9 | . | .
CCc1cc2c(Nc3ccc(O)cc3)nc(C)nc2s1 | -14.2 | . | -4.8 | . | .
CSc1ccc(/C=N/NC(=O)c2ccccc2Cl)cc1 | 2.9 | 0.1 | 0.6 | 0.7 | 58.5*
CN1CC=C2C(C#N)=C(N)C(C#N)(C#N)[C@H](c3ccoc3)[C@H]2C1 | 87.5* | 4.4 | 0.2 | -5.7 | 26.2
COc1ccc(NC(=O)CN(c2ccccc2)S(=O)(=O)N(C)C)cc1Cl | -2.0 | -4.4 | -4.4 | 1.1 | 68.4*
Cn1c(=O)n(CC(=O)NCC2CCCO2)c(=O)c2c3c(sc21)CCCC3 (centres undefined) | 7.9 | . | 2.4 | . | .
CCOc1ccccc1NC(=O)COC(=O)C(Cc1ccccc1)NC(=O)c1ccco1 (centres undefined) | . | . | 0.7 | . | .
O=C(COC(=O)c1cc(S(=O)(=O)N2CCc3ccccc3C2)ccc1Cl)NCc1ccco1 | 21.2 | 1.2 | 8.5 | 2.4 | 51.8*
Cc1cccc(C)c1OCC(=O)N/N=C/C=C/c1ccco1 | 55.4* | 4.4 | -8.9 | 1.7 | 17.8
CCCC(=O)NC(c1ccco1)c1cc([N+](=O)[O-])c2cccnc2c1O (centres undefined) | 7.2 | 55.8* | 4.3 | 10.3 | 37.6
N#CCOc1ccc2oc(-c3ccco3)cc(=O)c2c1 | 52.4* | 4.2 | . | 0.5 | 24.2
COc1cc2c(cc1OC)C1=C(C#N)CC/C(=N\S(=O)(=O)c3cccc(Cl)c3)N1CC2 | -12.3 | 0.0 | -2.2 | 5.2 | 61.2*
CC1=Nc2cccc3cccc(c23)N1C | 78.6* | 28.8 | 1.4 | 1.7 | 14.5
Cc1ccc(C2(C)NC(=O)N(CC(=O)NC3CCCCC3)C2=O)cc1 (centres undefined) | . | . | 1.8 | . | .
Cc1cccc(NC2=C/C(=N/S(=O)(=O)c3cccs3)c3ccccc3C2=O)c1 | 23.5 | 53.4* | 53.1* | 0.6 | 13.0
COc1ccc(NC(=O)CCC(=O)c2cccs2)cc1S(=O)(=O)Nc1ccc(Cl)cc1 | -10.4 | -13.5 | -1.4 | -2.1 | 50.0*
Clc1ccc(C2=NNC(=NCc3ccc4c(c3)OCO4)SC2)cc1 | -6.3 | -26.3 | -17.0 | 0.9 | 2.8
CCOc1ccc(C(=O)NC(=S)N(Cc2ccccc2)Cc2ccccc2)cc1 | -1.6 | -2.9 | -31.5 | -2.8 | 15.2

Assay outcomes deposited in PubChem BioAssay by several laboratories.
